{
  "source": "ChEMBL document CHEMBL4808182",
  "about": "“Discovery of the Soluble Guanylate Cyclase Activator Runcaciguat (BAY 1101042)” (J Med Chem, 2021)",
  "key": {"[1]": {"target": "T1, Guanylate cyclase soluble subunit alpha-1 (Rattus norvegicus) (UniProt P19686)", "T1 sequence (whole entry)": "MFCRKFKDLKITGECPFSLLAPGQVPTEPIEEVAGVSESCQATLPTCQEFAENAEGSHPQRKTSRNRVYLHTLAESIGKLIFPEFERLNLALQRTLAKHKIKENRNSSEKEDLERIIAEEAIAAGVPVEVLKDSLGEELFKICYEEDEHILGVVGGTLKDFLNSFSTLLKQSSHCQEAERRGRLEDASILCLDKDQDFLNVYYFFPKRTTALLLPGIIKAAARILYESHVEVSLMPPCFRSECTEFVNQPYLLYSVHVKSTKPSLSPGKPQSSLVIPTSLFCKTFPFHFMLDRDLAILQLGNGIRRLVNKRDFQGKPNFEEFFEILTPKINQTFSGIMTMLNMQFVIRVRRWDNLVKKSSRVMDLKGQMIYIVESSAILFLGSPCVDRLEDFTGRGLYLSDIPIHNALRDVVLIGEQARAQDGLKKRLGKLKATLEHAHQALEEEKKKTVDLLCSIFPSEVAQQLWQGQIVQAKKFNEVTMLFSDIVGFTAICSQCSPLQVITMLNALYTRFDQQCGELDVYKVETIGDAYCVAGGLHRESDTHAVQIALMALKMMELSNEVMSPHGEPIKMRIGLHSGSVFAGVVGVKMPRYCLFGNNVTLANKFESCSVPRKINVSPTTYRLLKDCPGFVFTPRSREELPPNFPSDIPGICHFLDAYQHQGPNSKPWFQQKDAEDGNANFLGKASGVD", "test": "Activation of recombinant rat sGC alpha1 subunit expressed in CHO cells assessed as induction of [32P-cGMP] formation using alpha-[32P-GTP] as substrate measured after 6 mins by luminescence assay", "assay_type": "cell-based", "settings": "filed as activator"}, "[2]": {"test": "Clearance in Wistar rat at 0.3 mg/kg, iv measured up to 24 hrs by LC-MS analysis", "assay_type": "ADME, organism-based", "settings": "in vivo", "method_in_brief": "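Rats dosed iv at 0.3 mg/kg; blood clearance determined.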"}, "[3]": {"test": "Plasma clearance in iv dosed Beagle dog measured up to 24 hrs by LC-MS analysis", "assay_type": "ADME, organism-based, Canis lupus familiaris"}, "[4]": {"test": "Plasma clearance in iv dosed cynomolgus monkey measured up to 24 hrs by LC-MS analysis", "assay_type": "ADME, organism-based, Macaca fascicularis"}, "[5]": {"target": "T1, Guanylate cyclase soluble subunit alpha-1 (Rattus norvegicus)", "test": "Activation of recombinant rat sGC alpha1 subunit expressed in CHO cells assessed as induction of [32P-cGMP] formation by measuring efficacy using alpha-[32P-GTP] as substrate measured after 6 mins by luminescence assay relative to control", "assay_type": "cell-based"}, "[6]": {"test": "Activation of recombinant rat sGC expressed in CHO cells by luminescence assay", "assay_type": "cell-based", "method_in_brief": "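Stable CHO reporter cell line overexpressing rat sGC; cGMP formation read as luminescence. EC50 from concentration–response. MEC taken as lowest concentration giving at least threefold increase in basal luminescence.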"}, "[7]": {"test": "Induction of CYP3A4 in human hepatocytes using phenacetin as substrate incubated for 60 mins by LC-MS/MS analysis", "settings": "1 h"}},
  "data": [
    {"smiles": "Cc1c(CCC(=O)O)cccc1NC(=O)[C@H](c1ccc(Cn2nc(C(F)(F)F)ccc2=O)cc1)C1CCCC1", "values": [
      {"measurement": "MEC", "setting": "[1]", "value": 3, "unit": "nM"}
    ]},
    {"smiles": "O=C(NCCCCC1(C(=O)O)CC1)[C@H](c1ccc(CN2N=C(c3ccccc3)OCC2=O)cc1)C1CCCC1", "values": [
      {"measurement": "MEC", "setting": "[1]", "value": 10, "unit": "nM"},
      {"measurement": "clearance", "setting": "[2]", "value": 5.17, "unit": "mL/min/kg"},
      {"measurement": "clearance", "setting": "[3]", "value": 30, "unit": "mL/min/kg"},
      {"measurement": "clearance", "setting": "[4]", "value": 23.3, "unit": "mL/min/kg"}
    ]},
    {"smiles": "CC(C)(CCCCNC(=O)[C@H](c1ccc(CN2N=C(c3ccccc3)OCC2=O)cc1)C1CCCC1)C(=O)O", "values": [
      {"measurement": "MEC", "setting": "[1]", "value": 100, "unit": "nM"}
    ]},
    {"smiles": "CC(C)C(CC(=O)O)c1ccc(Cl)c(NC(=O)[C@H](c2ccc(Cl)cc2)[C@@H](C)C(F)(F)F)c1", "note": "(stereo in doubt; 44b) [listing 1 of 2 here]", "values": [
      {"measurement": "MEC", "setting": "[1]", "value": 3, "unit": "nM"},
      {"measurement": "Efficacy", "setting": "[5]; filed as activator", "value": 47, "unit": "%"}
    ]},
    {"smiles": "CC(C)C(CC(=O)O)c1ccc(Cl)c(NC(=O)[C@H](c2ccc(Cl)cc2)[C@@H](C)C(F)(F)F)c1", "note": "(stereo in doubt; 44b) [listing 2 of 2 here]", "values": [
      {"measurement": "EC50", "setting": "[6]; cho", "value": 0.01, "unit": "µM"},
      {"measurement": "Activity", "setting": "[7]", "value": "< 29", "unit": "nM"}
    ]},
    {"smiles": "CC[C@H](C)[C@H](C(=O)Nc1cccc(CCC(=O)O)c1C)N1CCC(CN2N=C(c3ccccc3)OCC2=O)CC1", "values": [
      {"measurement": "MEC", "setting": "[1]", "value": 7, "unit": "nM"}
    ]},
    {"smiles": "C[C@H]([C@H](C(=O)Nc1ccc(Cl)c(CC2(C(=O)O)CC2)c1)c1ccc(Cl)cc1)C(F)(F)F", "values": [
      {"measurement": "MEC", "setting": "[1]", "value": 300, "unit": "nM"},
      {"measurement": "Efficacy", "setting": "[5]", "value": 1.2, "unit": "%"}
    ]},
    {"smiles": "Cc1ccc(CC2(C(=O)O)CC2)cc1NC(=O)[C@H](c1ccc(Cl)cc1)[C@@H](C)C(F)(F)F", "values": [
      {"measurement": "MEC", "setting": "[1]", "value": 3, "unit": "nM"},
      {"measurement": "Efficacy", "setting": "[5]; filed as activator", "value": 44, "unit": "%"}
    ]},
    {"smiles": "Cc1c(CCC(=O)O)cccc1NC(=O)[C@H](c1ccc(CN2N=C(c3ccccc3)OCC2=O)cc1)[C@@H](C)C(F)(F)F", "values": [
      {"measurement": "MEC", "setting": "[1]", "value": 3, "unit": "nM"}
    ]},
    {"smiles": "O=C(O)CCCCCNC(=O)[C@H](c1ccc(CN2N=C(c3ccccc3)OCC2=O)cc1)C1CCCC1", "values": [
      {"measurement": "MEC", "setting": "[1]", "value": 100, "unit": "nM"}
    ]},
    {"smiles": "C[C@H]([C@H](C(=O)Nc1cc(CC2(C(=O)O)CC2)ccc1F)c1ccc(Cl)cc1)C(F)(F)F", "values": [
      {"measurement": "MEC", "setting": "[1]", "value": 0.3, "unit": "nM"},
      {"measurement": "Efficacy", "setting": "[5]", "value": 34, "unit": "%"}
    ]},
    {"smiles": "Cc1c(CCC(=O)O)cccc1NC(=O)[C@H](c1ccc(Cl)cc1)C1CCCC1", "values": [
      {"measurement": "MEC", "setting": "[1]", "value": 200, "unit": "nM"},
      {"measurement": "Efficacy", "setting": "[5]", "value": 19, "unit": "%"},
      {"measurement": "clearance", "setting": "[2]", "value": 12.8, "unit": "mL/min/kg"},
      {"measurement": "EC50", "setting": "[6]; CHO", "value": 0.044, "unit": "µM"}
    ]},
    {"smiles": "O=C(O)[C@H]1Cc2cccc(NC(=O)[C@H](c3ccc(CN4N=C(c5ccccc5)OCC4=O)cc3)C3CCCC3)c2C1", "values": [
      {"measurement": "MEC", "setting": "[1]", "value": 30, "unit": "nM"}
    ]},
    {"smiles": "O=C(O)c1ccc(CNC(=O)C(c2ccc(CN3N=C(c4ccccc4)OCC3=O)cc2)C2CCCC2)cc1", "note": "(racemic)", "values": [
      {"measurement": "MEC", "setting": "[1]", "value": 10, "unit": "nM"}
    ]},
    {"smiles": "CC[C@@H](C)[C@H](C(=O)Nc1cccc(CCC(=O)O)c1C)N1CCC(CN2N=C(c3ccccc3)OCC2=O)CC1", "values": [
      {"measurement": "MEC", "setting": "[1]", "value": 30, "unit": "nM"}
    ]},
    {"smiles": "O=C(O)CCc1cccc(NC(=O)[C@@H](c2ccc(CN3N=C(c4ccccc4)OCC3=O)cc2)C2CCCC2)c1", "values": [
      {"measurement": "MEC", "setting": "[1]", "value": 300, "unit": "nM"}
    ]},
    {"smiles": "CCc1ccc([C@@H](C(=O)Nc2cc(C3(CC(=O)O)CC3)ccc2F)[C@@H](C)C(F)(F)F)cc1", "values": [
      {"measurement": "MEC", "setting": "[1]", "value": 10, "unit": "nM"},
      {"measurement": "Efficacy", "setting": "[5]; filed as activator", "value": 43, "unit": "%"},
      {"measurement": "EC50", "setting": "[6]; CHO", "value": 0.111, "unit": "µM"},
      {"measurement": "Activity", "setting": "[7]", "value": 31, "unit": "nM"}
    ]},
    {"smiles": "C[C@H]([C@H](C(=O)Nc1cc(C2(CC(=O)O)COC2)ccc1Cl)c1ccc(Cl)cc1)C(F)(F)F", "values": [
      {"measurement": "MEC", "setting": "[1]", "value": 3, "unit": "nM"},
      {"measurement": "Efficacy", "setting": "[5]; filed as activator", "value": 52, "unit": "%"},
      {"measurement": "EC50", "setting": "[6]; CHO", "value": 0.07, "unit": "µM"},
      {"measurement": "Activity", "setting": "[7]", "value": 2245, "unit": "nM"}
    ]},
    {"smiles": "CN(C(=O)C(c1ccc(CN2N=C(c3ccccc3)OCC2=O)cc1)C1CCCC1)c1cccc(CCC(=O)O)c1", "note": "(stereo unspecified)", "values": [
      {"measurement": "MEC", "setting": "[1]", "value": 10000, "unit": "nM"}
    ]}
  ]
}
